Test results as given in ChEMBL document CHEMBL4004808, “Antibacterial and Cytotoxic Phenolic Metabolites from the Fruits of Amorpha fruticosa” (J Nat Prod, 2017).
pIC50: −log10 of the molar value. Values after ≈ are worked out from the molar mass of the structure shown. Active and inactive are the calls of the source. The rule behind the calls is not given here.

Columns and labels:
[1] = tested on: L5178Y; experiment: Cytotoxicity against mouse L5178Y cells by MTT assay; format: functional, cell-based
In short: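 MTT proliferation assay on the L5178Y murine lymphoma line, run three times; kahalalide F as positive control and 0.1% DMSO in medium as negative control.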

[2] = tested on: Enterococcus faecium; experiment: Antibacterial activity against Enterococcus faecium ATCC 35667 by broth microdilution method; format: functional
In short: (§1)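 MIC by broth microdilution following CLSI recommendations; moxifloxacin as positive control, DMSO as negative control.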

[3] = tested on: Staphylococcus aureus; experiment: Antibacterial activity against methicilin-resistant Staphylococcus aureus ATCC 700699 by broth microdilution method; format: functional; details: Mu50
In short: (§2)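 MIC determined by broth microdilution following CLSI recommendations, with moxifloxacin as positive control and DMSO as negative control.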

[4] = tested on: Acinetobacter baumannii; experiment: Antibacterial activity against Acinetobacter baumannii ATCC BAA1605 by broth microdilution method; format: functional; in short: as §1
[5] = tested on: MRC5; experiment: Cytotoxicity against human MRC5 cells after 48 hrs by resazurin dye-based fluorescence analysis; format: cell-based; details: MRC5, 48 h
[6] = tested on: THP-1; experiment: Cytotoxicity against human THP1 cells after 48 hrs by resazurin dye-based fluorescence analysis; format: cell-based; details: THP-1, 48 h
[7] = tested on: Mycobacterium tuberculosis; experiment: Antibacterial activity against Mycobacterium tuberculosis by broth microdilution method; format: functional
[8] = tested on: Enterococcus faecium; experiment: Antibacterial activity against Enterococcus faecium ATCC 700221 by broth microdilution method; format: functional; in short: as §1
[9] = tested on: Enterococcus faecalis; experiment: Antibacterial activity against Enterococcus faecalis ATCC 29212 by broth microdilution method; format: functional; in short: as §2
[10] = tested on: Staphylococcus aureus; experiment: Antibacterial activity against Staphylococcus aureus ATCC 25923 by broth microdilution method; format: functional
[11] = tested on: Enterococcus faecalis; experiment: Antibacterial activity against vancomycin-resistant Enterococcus faecalis ATCC 51299 by broth microdilution method; format: functional; in short: as §2

Row | SMILES | pIC50 [1] | Activity [1] | MIC [2] | MIC [3] | MIC [4] | pIC50 [5] | pIC50 [6] | MIC [7] | MIC [8] | MIC [9] | MIC [10] | MIC [11]
1 | COc1cc2c(cc1OC)[C@@H]1C(=O)c3c(O)cc4c(c3O[C@@H]1CO2)C=CC(C)(C)O4 [TOXICAROL] | 6.70 |  |  |  |  |  |  |  |  |  |  | 
2 | CC(C)=CCC/C(C)=C\Cc1c(O)cc(CCc2ccccc2)c(C(=O)O)c1O |  | inactive | 100 µM (≈ 39.5 µg/mL) | 100 µM (≈ 39.5 µg/mL) | > 50 µM | 4.00 | 4.00 | > 50 µM | 100 µM (≈ 39.5 µg/mL) | 100 µM (≈ 39.5 µg/mL) | 100 µM (≈ 39.5 µg/mL) | 100 µM (≈ 39.5 µg/mL)
3 | CC(C)=CCC/C(C)=C/Cc1c(O)cc(O)c2c1O[C@H](c1ccccc1)[C@H](O)C2=O |  |  | 100 µM (≈ 40.8 µg/mL) | 100 µM (≈ 40.8 µg/mL) | > 50 µM | 4.00 | 4.00 | > 50 µM | 100 µM (≈ 40.8 µg/mL) | 50 µM (≈ 20.4 µg/mL) | 100 µM (≈ 40.8 µg/mL) | 100 µM (≈ 40.8 µg/mL)
4 | CC(C)=CCC/C(C)=C/Cc1c(O)cc(/C=C\c2ccccc2)c(C(=O)O)c1O |  | inactive | 50 µM (≈ 19.6 µg/mL) | 100 µM (≈ 39.2 µg/mL) | > 50 µM | 4.00 | 4.00 | > 50 µM | 100 µM (≈ 39.2 µg/mL) | 50 µM (≈ 19.6 µg/mL) | 50 µM (≈ 19.6 µg/mL) | 100 µM (≈ 39.2 µg/mL)
5 | COc1cc(CCc2ccccc2)c(C(=O)O)c(O)c1CC=C(C)C [AMORFRUTIN A] |  | inactive | 50 µM (≈ 17 µg/mL) | 6.3 µM (≈ 2.14 µg/mL) | > 50 µM |  | 4.30 | > 50 µM | 25 µM (≈ 8.51 µg/mL) | 100 µM (≈ 34 µg/mL) | 50 µM (≈ 17 µg/mL) | 25 µM (≈ 8.51 µg/mL)
6 | COc1cc(O)c2c(c1)O[C@@H]1COc3cc(OC)c(OC)cc3[C@@H]1C2=O | 6.70 |  |  |  |  |  |  |  |  |  |  | 
7 | COC1=C[C@]2(OC[C@H]3Oc4c(ccc5c4C=CC(C)(C)O5)C(=O)[C@H]32)C(=O)CC1=O | 5.12 |  |  |  |  |  |  |  |  |  |  | 
8 | C=C(C)[C@H]1Cc2c(ccc3c2O[C@@H]2COc4cc(OC)c(OC)cc4[C@@H]2C3=O)O1 [ROTENONE] | 6.52 |  |  |  |  |  |  |  |  |  |  | 
9 | CC(C)=CCC/C(C)=C/Cc1c(O)ccc(C(=O)/C=C/c2ccc(O)cc2)c1O [XANTHOANGELOL] |  |  | 12.5 µM (≈ 4.91 µg/mL) | 3.1 µM (≈ 1.22 µg/mL) | > 50 µM | 4.60 | 4.60 | > 50 µM | 3.1 µM (≈ 1.22 µg/mL) | 12.5 µM (≈ 4.91 µg/mL) | 25 µM (≈ 9.81 µg/mL) | 6.3 µM (≈ 2.47 µg/mL)
10 | CC(C)=CCC/C(C)=C/Cc1c(O)cc(/C=C\c2ccccc2)cc1O |  | inactive | 100 µM (≈ 34.8 µg/mL) | 100 µM (≈ 34.8 µg/mL) | > 50 µM | 4.00 | 4.00 | > 50 µM | 100 µM (≈ 34.8 µg/mL) | 100 µM (≈ 34.8 µg/mL) | 100 µM (≈ 34.8 µg/mL) | 100 µM (≈ 34.8 µg/mL)
11 | COc1ccc(-c2coc3c(C/C=C(\C)CCC=C(C)C)c(O)cc(O)c3c2=O)cc1O |  |  | 25 µM (≈ 10.9 µg/mL) | 100 µM (≈ 43.7 µg/mL) | > 50 µM | 4.30 | 4.30 | > 50 µM | 25 µM (≈ 10.9 µg/mL) | 50 µM (≈ 21.8 µg/mL) | 100 µM (≈ 43.7 µg/mL) | 100 µM (≈ 43.7 µg/mL)
12 | CC(C)=CCC/C(C)=C/Cc1c(O)cc(CCc2ccccc2)cc1O |  | inactive | 12.5 µM (≈ 4.38 µg/mL) | 6.3 µM (≈ 2.21 µg/mL) | > 50 µM |  | 4.30 | > 50 µM | 12.5 µM (≈ 4.38 µg/mL) | 25 µM (≈ 8.76 µg/mL) | 25 µM (≈ 8.76 µg/mL) | 12.5 µM (≈ 4.38 µg/mL)
13 | COc1cc(/C=C/c2ccccc2)cc(OC)c1C/C=C(\C)CCC=C(C)C |  | inactive | 100 µM (≈ 37.7 µg/mL) | > 100 µM | > 50 µM | 4.00 | 4.00 | > 50 µM | > 100 µM | > 100 µM | > 100 µM | > 100 µM
14 | COc1ccc(-c2coc3cc(O)c(C/C=C(\C)CCC=C(C)C)c(O)c3c2=O)cc1O |  |  | 25 µM (≈ 10.9 µg/mL) | 100 µM (≈ 43.7 µg/mL) | > 50 µM | 4.30 | 4.30 | > 50 µM | 12.5 µM (≈ 5.46 µg/mL) | 25 µM (≈ 10.9 µg/mL) | 100 µM (≈ 43.7 µg/mL) | 50 µM (≈ 21.8 µg/mL)
15 | COC1=CC(=O)[C@]2(C=C1OC)OC[C@H]1Oc3c4c(cc(O)c3C(=O)[C@H]12)OC(C)(C)C=C4 | 5.89 |  |  |  |  |  |  |  |  |  |  | 
16 | COc1c(N2C[C@@H]3CCCN[C@@H]3C2)c(F)cc2c(=O)c(C(=O)O)cn(C3CC3)c12 [MOXIFLOXACIN] |  |  | 1.9 µM (≈ 0.763 µg/mL) | 3.8 µM (≈ 1.53 µg/mL) |  |  |  |  | 7.8 µM (≈ 3.13 µg/mL) | 0.9 µM (≈ 0.361 µg/mL) | < 0.9 µM | 0.9 µM (≈ 0.361 µg/mL)
17 | C=C(C)[C@@H](O)CC/C(C)=C/Cc1c(O)cc(CCc2ccccc2)c(C(=O)O)c1O |  | inactive |  |  |  |  |  |  |  |  |  | 
18 | C=C(C)[C@@H](O)CC/C(C)=C/Cc1c(OC)cc(CCc2ccccc2)c(C(=O)O)c1O |  | inactive |  |  |  |  |  |  |  |  |  | 
19 | COc1cc2c(cc1OC)-c1c(oc3c4c(ccc3c1=O)OC(C)(C)C=C4)CO2 [DEHYDRODEGUELIN] | 4.99 |  |  |  |  |  |  |  |  |  |  | 
20 | CC(C)=CCC/C(C)=C/Cc1c(O)cc(/C=C/c2ccccc2)cc1O [AMORPHASTILBOL] |  | inactive | 6.3 µM (≈ 2.2 µg/mL) | 3.1 µM (≈ 1.08 µg/mL) | > 50 µM | 4.30 | 4.60 | > 50 µM | 6.3 µM (≈ 2.2 µg/mL) | 12.5 µM (≈ 4.36 µg/mL) | 6.3 µM (≈ 2.2 µg/mL) | 6.3 µM (≈ 2.2 µg/mL)
21 | C/C=C1\NC(=O)[C@H](Cc2ccccc2)NC(=O)[C@@H](C(C)C)NC(=O)[C@@H](C(C)CC)NC(=O)[C@H](NC(=O)[C@H](NC(=O)[C@H](CCCN)NC(=O)[C@@H]2CCCN2C(=O)[C@H](NC(=O)[C@@H](NC(=O)[C@@H](NC(=O)[C@H](NC(=O)CCCC(C)C)C(C)C)C(C)O)C(C)C)C(C)C)C(C)CC)C(C)OC(=O)[C@H](C(C)C)NC1=O (some centres not stated) | 5.37 |  |  |  |  |  |  |  |  |  |  | 
22 | CC(C)=CCC/C(C)=C/Cc1c(O)cc(/C=C/c2ccccc2)c(C(=O)O)c1O |  | inactive | 25 µM (≈ 9.81 µg/mL) | 12.5 µM (≈ 4.91 µg/mL) | > 50 µM | 4.00 | 4.00 | > 50 µM | 25 µM (≈ 9.81 µg/mL) | 25 µM (≈ 9.81 µg/mL) | 12.5 µM (≈ 4.91 µg/mL) | 25 µM (≈ 9.81 µg/mL)
23 | COc1cc2c(cc1OC)[C@@H]1C(=O)c3ccc4c(c3O[C@@H]1CO2)C[C@H](C(C)(C)O[C@@H]1O[C@H](CO)[C@@H](O)[C@H](O)[C@H]1O)O4 | 5.77 |  |  |  |  |  |  |  |  |  |  | 
24 | COc1cc2c(cc1OC)[C@@H]1C(=O)c3ccc4c(c3O[C@@H]1CO2)C[C@H](C(C)(C)O)O4 [DALPANOL] | 6.15 |  |  |  |  |  |  |  |  |  |  | 
25 | COc1cc2c(cc1OC)[C@@H]1C(=O)c3ccc4c(c3O[C@@H]1CO2)C=CC(C)(C)O4 [DEGUELIN] | 6.70 |  |  |  |  |  |  |  |  |  |  | 
26 | C=C(CO)[C@H]1Cc2c(ccc3c2O[C@@H]2COc4cc(OC)c(OC)cc4[C@]2(O)C3=O)O1 [DABINOL] | 6.70 |  |  |  |  |  |  |  |  |  |  | 
27 | COc1cc2c(cc1OC)[C@@H]1C(=O)c3ccc(O)c(CC=C(C)C)c3O[C@@H]1CO2 [ROTENONIC ACID] | 6.22 |  |  |  |  |  |  |  |  |  |  | 
28 | COc1cc(CCc2ccccc2)c(C(=O)O)c(O)c1C/C=C(/C)CCC=C(C)C |  | inactive | 6.3 µM (≈ 2.57 µg/mL) | 12.5 µM (≈ 5.11 µg/mL) | > 50 µM | 4.00 | 4.00 | > 50 µM | 6.3 µM (≈ 2.57 µg/mL) | 6.3 µM (≈ 2.57 µg/mL) | 12.5 µM (≈ 5.11 µg/mL) | 6.3 µM (≈ 2.57 µg/mL)
